Measurements published in ChEMBL document CHEMBL1129965, “GRID/GOLPE 3D quantitative structure-activity relationship study on a set of benzamides and naphthamides, with affinity for the dopamine D3 receptor subtype” (J Med Chem, 1997).

Target: D(3) dopamine receptor (Homo sapiens, UniProt P35462)
Test: Competitive inhibition of [3H]spiperone binding to the human dopamine receptor D3 expressed in CHO cells, expressed as 10log Ki
Format: cell-based
Procedure, shortened: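 Displacement of [3H]spiperone from human dopamine D3 receptors expressed in CHO K1 cells. Four to six test concentrations, each run in triplicate. IC50 from nonlinear regression, converted to Ki (nM) by Cheng–Prusoff, then reported as 10log Ki.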

Chain of D(3) dopamine receptor (P35462 whole entry): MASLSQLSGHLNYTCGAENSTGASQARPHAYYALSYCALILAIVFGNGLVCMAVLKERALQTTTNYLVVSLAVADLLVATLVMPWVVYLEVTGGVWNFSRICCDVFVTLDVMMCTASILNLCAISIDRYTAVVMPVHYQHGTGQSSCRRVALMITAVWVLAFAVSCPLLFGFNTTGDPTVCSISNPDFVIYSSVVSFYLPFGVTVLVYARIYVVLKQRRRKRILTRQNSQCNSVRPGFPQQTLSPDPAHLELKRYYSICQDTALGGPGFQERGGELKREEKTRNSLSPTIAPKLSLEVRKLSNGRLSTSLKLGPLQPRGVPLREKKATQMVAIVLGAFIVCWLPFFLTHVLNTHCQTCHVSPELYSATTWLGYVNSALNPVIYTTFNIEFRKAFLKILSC

Compound | Ki [nM]
COc1c(C(=O)NCCN2CCC(c3ccccc3)CC2)cc(Br)c2ccccc12 | 79.4
COc1c(C(=O)NCCN2CCN(c3ccccc3)CC2)cc2ccccc2c1Br | 316
CCOc1c(C(=O)NCCN2CCN(c3cccc(C(F)(F)F)c3)CC2)cc(Br)c2ccccc12 | 126
COc1ccc(Br)cc1C(=O)NCCN1CCN(c2ccccc2)CC1 | 316
COc1c(C(=O)NCCN2CCN(c3ccccc3Cl)CC2)cc(Br)c2ccccc12 | 39.8
COc1c(C(=O)NCCN2CC=C(c3ccccc3)CC2)cc(Br)c2ccccc12 | 20
CCOc1c(C(=O)NCCN2CCN(c3ccccc3)CC2)cc(Br)c2ccccc12 | 251
COc1c(C(=O)NCCN2CCN(c3cccc(C(F)(F)F)c3)CC2)cc(Br)c2ccccc12 | 251
COc1c(C(=O)NCCN2CCN(c3ccccn3)CC2)cc(Br)c2ccccc12 | 79.4
COc1c(C(=O)NCCN2CCN(c3cccc(Cl)c3C)CC2)cc(Br)c2ccccc12 | 50.1
COc1c(C(=O)NCCN2CCN(c3cccc(Cl)c3Cl)CC2)cc(Cl)c2ccccc12 | 39.8
COc1c(C(=O)NCCN2CCN(c3ccccc3)CC2)cc(Br)c2ccccc12 | 25.1
COc1ccc(Br)c(O)c1C(=O)NCCN1CCN(c2ccccc2)CC1 | 398
COc1c(C(=O)NCCN2CCN(c3ccc(F)cc3F)CC2)cc(Br)c2ccccc12 | 200
COc1c(C(=O)NCCN2CCN(c3ccc(Cl)c(Cl)c3)CC2)cc(Br)c2ccccc12 | 200
COc1c(C(=O)NCCN2CCN(c3ccc(Cl)cc3Cl)CC2)cc(Br)c2ccccc12 | 100

Results, then the compound that gave them:

Ki [nM] | Compound
63.1 | COc1c(C(=O)NCCN2CCN(c3ccccc3C)CC2)cc(Br)c2ccccc12
79.4 | CCOc1c(C(=O)NCCN2CCN(c3ccccn3)CC2)cc(Br)c2ccccc12
501 | COc1c(Cl)cc(Cl)c(O)c1C(=O)NCCN1CCN(c2cccc(Cl)c2Cl)CC1
316 | COc1c(C(=O)NCCN2CCN(c3cccc(C)c3)CC2)cc(Br)c2ccccc12
50.1 | COc1c(C(=O)NCCN2CCN(c3ccccc3C#N)CC2)cc(Br)c2ccccc12
1580 | CCc1cc(Cl)c(O)c(C(=O)NCCN2CCN(c3ccccc3)CC2)c1OC
50.1 | COc1c(C(=O)NCCN2CCN(c3ccccc3)CC2)cc(Cl)c2ccccc12
251 | COc1c(C(=O)NCCN2CCN(c3ccc4ccccc4n3)CC2)cc(Br)c2ccccc12
79.4 | CCOc1c(C(=O)NCCN2CCN(c3ccccc3OC)CC2)cc(Br)c2ccccc12
1000 | COc1c(Cl)cc(Cl)c(O)c1C(=O)NCCN1CCN(c2ccccc2)CC1
79.4 | COc1ccccc1N1CCN(CCNC(=O)c2cc(Br)c3ccccc3c2OC)CC1
251 | COc1c(C(=O)NCCN2CCN(c3ccc(C)cc3)CC2)cc(Br)c2ccccc12

Target: not listed separately
Test: Competitive inhibition of [3H]spiperone binding to the human dopamine receptor D3 expressed in CHO cells, expressed as 10log Ki

Compound | Log Ki(nM)
COc1c(C(=O)NCCN2CCN(c3cccc(Cl)c3)CC2)cc(Br)c2ccccc12 | 1.6
